# Screening data deposited in PubChem by several laboratories.
# Hits are enriched below; roughly 3.4% of the tested compounds scored in any of these assays.
# Wee1 degr inh: inhibitors of human Wee1 degradation; P30291; HeLa Luc-Wee1K328M stability, luciferase luminescence; 100% = proteasome inhibitor MG132 effect; reporter increase, % at 5 µM; 220,000 tested, 1.2% active;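 active = activation above the mean of all tested compounds plus 3 SD, set per screening run, cut at about 8.8% in these data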;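 note: cells exposed to compound for 20 h before luminescence read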
# PHOSPHO1 inh: inhibitors of human PHOSPHO1 phosphatase; Q8TCT1; recombinant PHOSPHO1, absorbance phosphatase assay; inhibition, % at 13.3 µM; 290,000 tested, 1.1% active; in the data active = inhibition above about 60%
# Target sequence (Q8TCT1 whole entry, looked up): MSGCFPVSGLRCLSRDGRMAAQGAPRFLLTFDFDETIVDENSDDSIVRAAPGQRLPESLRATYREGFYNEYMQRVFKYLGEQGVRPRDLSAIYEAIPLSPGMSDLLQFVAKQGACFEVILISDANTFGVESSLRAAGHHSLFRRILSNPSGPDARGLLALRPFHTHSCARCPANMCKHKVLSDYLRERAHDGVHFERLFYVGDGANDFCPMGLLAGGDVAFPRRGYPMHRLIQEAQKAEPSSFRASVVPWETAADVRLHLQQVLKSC
# HMGR II inh: inhibitors of class II HMG-CoA reductase from Enterococcus faecalis. purified E. faecalis HMGR, NADPH absorbance 340 nm kinetic. inhibition, % at 10 µM. 190,000 tested, 0.41% active. AID 1066;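 active = inhibition above a set limit, the median over all tested compounds plus 3 SD, cut at about 9.5% in these data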;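 note: enzyme runs in reverse so mevalonate oxidation gives rising NADPH absorbance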
# Runt-SMMHC FRET: Runt domain-CBFb-SMMHC interaction inhibition; 220,000 tested, 0.74% active; Q01196+Q13951; inhibition, % at 20 µM; AID 1434; Cerulean-Runt/Venus-CBFb-SMMHC FRET ratio 530/480, 1 h;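 active = mean inhibition across duplicate retests at 20 µM reaching about 50%, limit read from the data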;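 note: inhibitors lower the FRET ratio by blocking Runt binding to CBFb-SMMHC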
# RanGTP-Imp inh: disruptors of Ran-importin-beta complex formation – biochemical, FRET, CFP-Ran, YFP-importin-beta, homogeneous, primary screen; cell-free CFP-Ran/YFP-importin-beta FRET ratio; inhibition, % (concentration not given with the values); 300,000 tested, 1.1% active; AID 2216;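 active = more than half of the replicate wells show a fall in the fluorescence ratio signal beyond about 16%, limit read from the data, passing the limit was not always enough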
# Runt-CBFb FRET: Runt domain-CBFb interaction inhibition. 220,000 tested, 0.46% active. AID 1496. Cerulean-Runt/Venus-CBFb FRET ratio 530/480, 1 h. inhibition, % at 20 µM;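 active = inhibition over about 50% at 20 µM in the single-dose screen, limit read from the data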
#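 test system = Cerulean-Runt domain fusion protein, energy donor | probe or stimulus = Venus-CBFb binding partner, 100 nM | incubation = two 1 h room-temperature incubations shielded from light | detection = fluorescence energy transfer, 422 nm excitation, 530/480 nm emission | measure = loss of energy transfer signal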
# Numbers stand for hits; n = inactive; u = inconclusive; x = no result shown.
SMILES,Wee1 degr inh,PHOSPHO1 inh,HMGR II inh,Runt-SMMHC FRET,RanGTP-Imp inh,Runt-CBFb FRET
C#CCOCCOCCOCCNc1nc(N2CCN(C(=O)C([C@@H](C)CC)n3cc(C(N)Cc4ccc(O)cc4)nn3)CC2)nc(N2CCN(C(=O)[C@H](CCC(=O)O)n3cc(C(N)CC(C)C)nn3)CC2)n1 (stereo partly specified),n,n,n,n,n,n
c1ccc(CSc2nnc(-c3ccco3)n2Cc2ccco2)cc1,n,n,n,n,n,n
Cc1ccnc(NC(=O)CSc2cc(=O)n(C)c3ccccc23)c1,n,63.2,n,n,n,n
COCCn1c(SCC(=O)c2ccc3c(c2)OCCO3)nnc1C(C)C,n,n,n,n,u,n
CN(C)c1ccc(C2Nc3ccccc3C(=O)N2CCCN2CCOCC2)cc1 (stereo unspecified),n,n,x,n,n,n
O=c1[nH]c2cc3c(cc2cc1C(c1nnnn1C1CCCCC1)N1CCSCC1)OCCO3 (stereo unspecified),n,n,n,n,x,n
Cc1ccc(S(=O)(=O)c2cc3c(=O)n4ccccc4nc3n(Cc3ccco3)c2=N)cc1,n,n,n,x,104,n
O=C(Cn1nc(C(F)F)cc1C(F)F)NNC(=S)Nc1ccc(F)cc1,n,73,n,n,n,n
COc1ccccc1-c1cc(C2CC2)nc(N)c1C#N,n,n,n,n,n,n
CC(=O)Oc1ccc2cc(-c3nc4ccccc4n3C)c(=O)oc2c1,n,n,n,n,147,n
Cc1cccc(NC(=S)Nc2cccc(C(F)(F)F)c2)n1,n,n,n,n,n,n
COc1ccccc1Nc1cc2cc(Br)ccc2c(=O)[nH]1,x,x,x,x,34,x
Cc1ccc(-c2nc3cccnc3s2)cc1NS(=O)(=O)c1cccs1,n,n,n,n,n,n
Cc1ccc(NC(=S)NNC(=S)NCc2ccccc2)cc1,n,75,n,n,n,n
COC(=O)COc1ccc2cc(-c3ccccc3)c(=O)oc2c1,x,n,x,x,u,x
O=C(c1c[nH]c2ccccc12)C(Cl)c1ccccc1 (stereo unspecified),x,n,x,x,n,x
CCCCn1c(=O)nc2n(-c3ccccc3C)c3ccccc3cc-2c1=O,n,n,n,82,130,n
Cn1cc(/C=C/C(=O)c2ccccc2)c2ccccc21,n,n,x,n,36,n
O=C(NCc1ccco1)c1ccc2nc3sc4c(c3c(=O)n2c1)CCCC4,n,n,n,63.3,62.4,63.4
CCn1c2ccccc2c2cc(/C=N/n3cn[nH]c3=S)ccc21,n,n,n,n,n,x
CSc1ccc(NC(=O)c2cccnc2)cc1C#N,8.8,n,n,n,n,n
Cc1cc(C(F)(F)F)nn1Cc1n[nH]c(=S)n1-c1ccc(Cl)cc1,n,102,n,n,n,n
CC(=O)C1=C(C)NC(SCC(=O)c2ccc(Cl)c(Cl)c2)=C(C#N)C1c1ccco1 (stereo unspecified),n,75.6,x,n,n,n
COc1cccc(NC(=O)CSc2nc3c(sc4ccccc43)c(=O)n2CCN(C)C)c1,n,n,n,n,n,n
COc1cccc(/C=C/C(=O)OCC(=O)NC(=O)NC2CCCCC2)c1,x,x,x,x,n,x
SMILES,Wee1 degr inh,PHOSPHO1 inh,HMGR II inh,Runt-SMMHC FRET,RanGTP-Imp inh,Runt-CBFb FRET
S=c1[nH]ncn1/N=C/c1ccc(Br)cc1,n,96.3,n,n,n,n
CCC1S/C(=N/C(=O)NC2CCCCC2)NC1=O (stereo unspecified),n,n,10,n,n,n
NC(=S)N/N=C/c1ccc(-c2ccc(Cl)c(Cl)c2)o1,n,81.2,n,n,n,n
COc1ccc2c(c1)c(C(=O)CN1CCC3(CC1)OCCO3)c(C)n2C,n,97,n,n,n,n
Cc1ccc(NC(=O)COC(=O)CN2C(=O)C3CCCCC3C2=O)cc1S(=O)(=O)N1CCOCC1 (stereo unspecified),n,n,n,n,n,n
Nc1c(C(=O)NCCN2CCOCC2)c2nc3ccccc3nc2n1-c1cccc(F)c1,n,n,n,61,78,71
Cc1ccc(OS(=O)(=O)c2ccc(N3C(=O)CCC3=O)cc2)cc1,x,n,x,x,n,x
Cc1ccccc1C1C(C#N)=C(N)N(N(C)C)C2=C1C(=O)CC(C)(C)C2 (stereo unspecified),x,n,x,x,n,x
